Here are results for 11 compounds from ChEMBL document CHEMBL3797098, “An in Vitro and in Vivo Investigation of Bivalent Ligands That Display Preferential Binding and Functional Activity for Different Melanocortin Receptor Homodimers” (J Med Chem, 2016).

Data set [1] concerns the target Melanocortin receptor 3 (Mus musculus) (UniProt P33033). Description: Displacement of 125I-NDP-MSH from mouse MC3R expressed in HEK293 cells incubated for 1 hr by gamma counting analysis relative to Ac-His-DPhe-Arg-Trp-NH2. Format: cell-based. Summed up: (§1)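 Mouse MC3R-Flag transiently transfected into HEK293 cells using FuGene6 two days before assay. Cells exposed 1 h at 37°C to 125I-NDP-MSH (100,000 cpm/well) plus competitor at 10^-12 to 10^-4 M in DMEM/0.1% BSA, then washed, lysed and gamma counted. Nonspecific binding defined with 10^-6 M NDP-MSH. Duplicates, ≥2 independent experiments.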
In general terms: Displacement assays read how much labelled ligand stays bound in the presence of the test substance.

Data set [2] deals with Melanocortin receptor 4 (Mus musculus) (UniProt P56450). Description: Displacement of 125I-NDP-MSH from mouse MC4R expressed in HEK293 cells incubated for 1 hr by gamma counting analysis relative to Ac-His-DPhe-Arg-Trp-NH2. It counts as cell-based. An outline of the steps:
(§2)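 Whole HEK293 cells stably expressing mouse MC1R or MC4R, grown to 90-100% confluency, incubated 1 h at 37°C in DMEM/0.1% BSA with 125I-NDP-MSH (100,000 cpm/well) and unlabeled ligand at 10^-12 to 10^-4 M. After one wash, cells lysed with NaOH/Triton X-100 and gamma counted. Nonspecific binding defined with 10^-6 M NDP-MSH.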

The target is the same in data set [3]. Description: Agonist activity at mouse MC4R expressed in HEK293 cells assessed as cAMP accumulation at 100 uM incubated for 2 hrs by alphascreen assay. Format: functional, cell-based. An outline of the steps:
(§3)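 cAMP response at 100 μM in stably transfected HEK293 cells (mouse MC3R-Flag, MC4R or MC5R), expressed as % of maximal NDP-MSH signal. AlphaScreen readout after 2 h room-temperature stimulation in IBMX-containing HBSS buffer, pH 7.4. Duplicate points, at least three independent experiments.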
(cAMP levels reflect the balance of adenylyl cyclase and phosphodiesterase activity.)

Data set [4] has as its target Melanocortin receptor 3 (Mus musculus) (UniProt P33033). Description: Agonist activity at mouse MC3R expressed in HEK293 cells assessed as cAMP accumulation at 100 uM incubated for 2 hrs by alphascreen assay. It counts as functional, cell-based. An outline of the steps: as §3
The target in data set [5] is Melanocyte-stimulating hormone receptor (Mus musculus) (UniProt Q01727). In words: Displacement of 125I-NDP-MSH from mouse MC1R expressed in HEK293 cells incubated for 1 hr by gamma counting analysis relative to Ac-His-DPhe-Arg-Trp-NH2. It counts as cell-based. An outline of the steps:
as §2

Data set [6] has as its target Melanocortin receptor 5 (Mus musculus) (UniProt P41149). In words: Agonist activity at mouse MC5R expressed in HEK293 cells assessed as cAMP accumulation incubated for 2 hrs by alphascreen assay relative to Ac-His-DPhe-Arg-Trp-NH2. Format: functional, cell-based. Summed up: (§4)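 HEK293 cells stably expressing mouse MC1R, MC3R (Flag-tagged), MC4R or MC5R, 10,000 cells/well, stimulated with ligand at 10^-13 to 10^-4 M for 2 h at room temperature in HBSS stimulation buffer with 0.5 mM IBMX, 0.1% BSA, pH 7.4. cAMP read by AlphaScreen competition after a further 2 h with donor beads.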

Data set [7] concerns the target Melanocyte-stimulating hormone receptor (Mus musculus) (UniProt Q01727). In words: Agonist activity at mouse MC1R expressed in HEK293 cells assessed as cAMP accumulation incubated for 2 hrs by alphascreen assay relative to Ac-His-DPhe-Arg-Trp-NH2. Format: functional, cell-based. Summed up: as §4
The target in data set [8] is Melanocortin receptor 3 (Mus musculus) (UniProt P33033). In words: Displacement of 125I-NDP-MSH from mouse MC3R expressed in HEK293 cells at 100 uM incubated for 1 hr by gamma counting analysis. It counts as cell-based. Summed up: as §1
Data set [9] concerns Mus musculus. Description: Reduction in food intake in icv dosed male 129/Sv x C57BL/6J mouse measured at 2 to 72 hrs post dose. It counts as functional, organism-based. Summed up: (§5)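 Crossover design in mice aged 8 weeks with lateral-ventricle cannulas (placement validated by PYY3-36), chow ad libitum, 12-h light/dark. Single ICV injection of 1.0, 2.5 or 5.0 nmol in 3 µL saline, or saline alone, 2 h before lights out. Food intake and body weight weighed at 0, 2, 4, 6, 8, 24, 48, 72 h. One-way ANOVA with Bonferroni test versus saline.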

The test system of data set [10] is Mus musculus. In words: Toxicity in male 129/Sv x C57BL/6J mouse assessed as drug tolerability at 2.5 and 5 nmol, icv measured at 2 to 72 hrs post dose. Format: organism-based. As to conditions: in vivo.
Data set [11] has as its system Mus musculus. In words: Effect on body weight in male 129/Sv x C57BL/6J mouse at 2.5 to 5 nmol, icv measured at 2 to 72 hrs post dose. It counts as ADME, organism-based. As to conditions: in vivo, icv_or_intrathecal. Summed up:
as §5

The test system of data set [12] is Mus musculus. Description: Reduction in food intake in female 129/Sv x C57BL/6J mouse at 2.5 to 5 nmol, icv measured at 48 to 72 hrs post dose. It counts as functional, organism-based. An outline of the steps: as §5
Data set [13] relates to Mus musculus. In words: Reduction in food intake in male 129/Sv x C57BL/6J mouse at 2.5 to 5 nmol, icv measured at 2 to 5 hrs post dose. Format: functional, organism-based.
The test system of data set [14] is Mus musculus. In words: Reduction in food intake in female 129/Sv x C57BL/6J mouse at 2.5 to 5 nmol, icv measured at 2 to 8 hrs post dose. Format: functional, organism-based. Summed up:
as §5

Data set [15] has as its system Mus musculus. In words: Reduction in food intake in male 129/Sv x C57BL/6J mouse at 2.5 to 5 nmol, icv measured at 24 to 72 hrs post dose. Format: functional, organism-based. An outline of the steps:
as §5

Data set [16] has as its system Mus musculus. Description: Reduction in food intake in female 129/Sv x C57BL/6J mouse at 2.5 to 5 nmol, icv measured at 24 hrs post dose. Format: functional, organism-based. Summed up:
as §5

In data set [17] the test system is Mus musculus. In words: Effect on body weight in female 129/Sv x C57BL/6J mouse at 2.5 to 5 nmol, icv measured at 2 to 72 hrs post dose. It counts as ADME, organism-based. The note with it: in vivo, icv_or_intrathecal. An outline of the steps: as §5
Data set [18] has as its target Melanocortin receptor 4 (Mus musculus) (UniProt P56450). In words: Agonist activity at mouse MC4R expressed in HEK293 cells assessed as cAMP accumulation incubated for 2 hrs by alphascreen assay relative to Ac-His-DPhe-Arg-Trp-NH2. It counts as functional, cell-based. Summed up: as §4
Data set [19] addresses Melanocortin receptor 5 (Mus musculus) (UniProt P41149). In words: Agonist activity at mouse MC5R expressed in HEK293 cells assessed as cAMP accumulation at 100 uM incubated for 2 hrs by alphascreen assay. It counts as functional, cell-based. Summed up: as §3

Activity calls are given as the source filed them. The calls are words filed in the database; no cut-off is given here. Square brackets hold non-standard residues; d marks the D form. Peptide text beside a SMILES is read from it.

Chain of Melanocortin receptor 3 (Mus musculus) (P33033 whole entry): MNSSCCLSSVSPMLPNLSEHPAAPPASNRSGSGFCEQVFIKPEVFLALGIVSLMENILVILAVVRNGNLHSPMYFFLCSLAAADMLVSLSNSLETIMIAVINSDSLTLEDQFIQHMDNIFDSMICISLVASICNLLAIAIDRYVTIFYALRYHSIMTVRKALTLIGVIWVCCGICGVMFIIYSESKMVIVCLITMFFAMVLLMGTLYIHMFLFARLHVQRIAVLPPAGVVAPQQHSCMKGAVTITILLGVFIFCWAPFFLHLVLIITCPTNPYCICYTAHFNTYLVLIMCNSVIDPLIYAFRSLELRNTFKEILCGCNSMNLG
Chain of Melanocortin receptor 5 (Mus musculus) (P41149 whole entry): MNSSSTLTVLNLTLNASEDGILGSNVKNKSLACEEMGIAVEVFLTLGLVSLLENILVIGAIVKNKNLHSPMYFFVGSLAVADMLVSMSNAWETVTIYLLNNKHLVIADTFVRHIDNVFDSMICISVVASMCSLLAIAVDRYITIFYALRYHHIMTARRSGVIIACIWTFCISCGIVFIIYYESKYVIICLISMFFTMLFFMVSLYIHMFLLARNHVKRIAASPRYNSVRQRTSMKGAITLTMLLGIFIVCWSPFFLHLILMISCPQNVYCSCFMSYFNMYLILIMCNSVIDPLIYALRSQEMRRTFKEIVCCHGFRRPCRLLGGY
Chain of Melanocortin receptor 4 (Mus musculus) (P56450 whole entry): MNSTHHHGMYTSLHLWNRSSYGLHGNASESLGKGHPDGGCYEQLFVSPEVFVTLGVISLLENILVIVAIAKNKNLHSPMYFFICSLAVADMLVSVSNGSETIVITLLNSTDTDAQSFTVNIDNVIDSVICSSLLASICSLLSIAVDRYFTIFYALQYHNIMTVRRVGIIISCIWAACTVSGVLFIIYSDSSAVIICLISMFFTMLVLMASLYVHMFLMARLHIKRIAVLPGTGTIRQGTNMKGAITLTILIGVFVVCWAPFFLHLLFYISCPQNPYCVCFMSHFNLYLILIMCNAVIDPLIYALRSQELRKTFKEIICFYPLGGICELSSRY
Chain of Melanocyte-stimulating hormone receptor (Mus musculus) (Q01727 whole entry, looked up): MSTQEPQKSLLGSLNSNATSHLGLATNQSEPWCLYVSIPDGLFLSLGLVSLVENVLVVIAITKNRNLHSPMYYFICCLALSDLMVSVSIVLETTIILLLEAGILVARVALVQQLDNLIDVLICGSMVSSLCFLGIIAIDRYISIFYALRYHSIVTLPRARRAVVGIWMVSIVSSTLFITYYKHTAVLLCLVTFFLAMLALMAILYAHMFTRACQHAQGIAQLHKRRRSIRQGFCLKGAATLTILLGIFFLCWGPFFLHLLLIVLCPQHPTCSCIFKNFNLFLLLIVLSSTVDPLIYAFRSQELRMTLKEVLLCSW

Regarding `CC(=O)N[C@@H](Cc1cnc[nH]1)C(=O)N[C@H](Cc1ccc2ccccc2c1)C(=O)N[C@@H](CCCNC(=N)N)C(=O)N[C@@H](Cc1c[nH]c2ccccc12)C(=O)NCCCOCCOCCOCCCNC(=O)COCC(=O)N[C@@H](Cc1cnc[nH]1)C(=O)N[C@H](Cc1ccc2ccccc2c1)C(=O)N[C@@H](CCCNC(=N)N)C(=O)N[C@@H](Cc1c[nH]c2ccccc12)C(N)=O`, the Ratio IC50 in [1] came to 4; in [2], 2. The Activity worked out at 85% in data set [3] and 80% in data set [4].

Consider `CC(=O)N[C@@H](Cc1cnc[nH]1)C(=O)N[C@H](Cc1ccc2ccccc2c1)C(=O)N[C@@H](CCCNC(=N)N)C(=O)N[C@@H](Cc1c[nH]c2ccccc12)C(=O)NCCCOCCOCCOCCCNC(=O)COCC(N)=O`, for which the Ratio IC50 in [5] was determined as 2. In addition, the values for the Activity in data set [3] and in data set [4] were 20% and 40%, respectively.

As to `N=C(N)NCCC[C@H](NC(=O)[C@@H](Cc1ccccc1)NC(=O)[C@H](Cc1cnc[nH]1)NC(=O)CNC(=O)[C@@H]1CCCN1C(=O)CNC(=O)[C@@H]1CCCN1C(=O)CNC(=O)[C@@H]1CCCN1C(=O)CNC(=O)[C@@H]1CCCN1C(=O)CNC(=O)[C@@H]1CCCN1C(=O)CNC(=O)[C@@H]1CCCN1)C(=O)N[C@@H](Cc1c[nH]c2ccccc12)C(N)=O` (H-PGPGPGPGPGPGH[dF]RW-NH2), the Ratio EC50 in data set [6] turned out to be 2; in data set [7], 0.9.

Consider `CC(=O)N[C@H](Cc1cnc[nH]1)C(=O)N[C@H](Cc1ccccc1)C(=O)N[C@@H](CCCNC(=N)N)C(=O)N[C@H](Cc1c[nH]c2ccccc12)C(=O)N1CCC[C@@H]1C(=O)NCC(=O)N1CCC[C@@H]1C(=O)NCC(=O)N1CCC[C@@H]1C(=O)NCC(=O)N1CCC[C@@H]1C(=O)NCC(=O)N1CCC[C@@H]1C(=O)NCC(=O)N1CCC[C@H]1C(=O)NCC(=O)N[C@@H](Cc1cnc[nH]1)C(=O)N[C@H](Cc1ccccc1)C(=O)N[C@@H](CCCNC(=N)N)C(=O)N[C@@H](Cc1c[nH]c2ccccc12)C(N)=O`, for which the Ratio EC50 in data set [7] was 3.

As a reminder, the inhibition is how much of the control response was suppressed. Higher therefore signals strong suppression. With `CC(=O)N[C@@H](Cc1cnc[nH]1)C(=O)N[C@H](Cc1ccccc1)C(=O)N[C@@H](CCCNC(=N)N)C(=O)N[C@@H](Cc1c[nH]c2ccccc12)C(N)=O`, the inhibition in data set [8] turned out to be 60%.

`CC(=O)N[C@@H](Cc1cnc[nH]1)C(=O)N[C@H](Cc1ccccc1)C(=O)N[C@@H](CCCNC(=N)N)C(=O)N[C@@H](Cc1c[nH]c2ccccc12)C(=O)NCCCOCCOCCOCCCNC(=O)COCC(N)=O`: the Ratio IC50 turned out to be 6 in [1] and 2 in data set [5].

For `CC(=O)N[C@@H](Cc1cnc[nH]1)C(=O)N[C@H](Cc1ccccc1)C(=O)N[C@@H](CCCNC(=N)N)C(=O)N[C@@H](Cc1c[nH]c2ccccc12)C(=O)NCCCOCCOCCOCCCNC(=O)COCC(=O)N[C@@H](Cc1cnc[nH]1)C(=O)N[C@H](Cc1ccccc1)C(=O)N[C@@H](CCCNC(=N)N)C(=O)N[C@@H](Cc1c[nH]c2ccccc12)C(N)=O`, the Activity result in the data set on Mus musculus [9] was “Dose-dependent effect”; with Mus musculus [10], “Non-toxic”; with Mus musculus [11] it was “Non-toxic”; in the data set with Mus musculus [17], “Non-toxic”. The result in the data set with Mus musculus [12], in the data set with Mus musculus [14] and with Mus musculus [15] was inactive. The result in the data set on Mus musculus [13] and in the data set with Mus musculus [16] was Active.

In data set [8], `CC(=O)N[C@H](Cc1cnc[nH]1)C(=O)N[C@H](Cc1ccccc1)C(=O)N[C@@H](CCCNC(=N)N)C(=O)N[C@H](Cc1c[nH]c2ccccc12)C(=O)N1CCC[C@@H]1C(=O)NCC(=O)N1CCC[C@@H]1C(=O)NCC(=O)N1CCC[C@@H]1C(=O)NCC(=O)N1CCC[C@@H]1C(=O)NCC(=O)N1CCC[C@@H]1C(=O)NCC(=O)N1CCC[C@H]1C(=O)NCC(N)=O` had an inhibition of 85%. In addition, the Ratio EC50 in data set [18] was found to be 0.2; in data set [7], 2.

Take `N=C(N)NCCC[C@H](NC(=O)[C@@H](Cc1ccc2ccccc2c1)NC(=O)[C@H](Cc1cnc[nH]1)NC(=O)COCC(=O)NCCCOCCOCCOCCCN)C(=O)N[C@@H](Cc1c[nH]c2ccccc12)C(N)=O`: the Ratio IC50 in data set [1] and in [5] was 1 throughout. Besides, the Activity in data set [3] was 40%.

For `CC(=O)N[C@@H](Cc1c[nH]cn1)C(=O)N[C@H](Cc1ccc2ccccc2c1)C(=O)N[C@@H](CCCN=C(N)N)C(=O)N[C@@H](Cc1c[nH]c2ccccc12)C(N)=O`, the Activity in data set [19] was determined as 75%; in [4], 45%.

For the compound `N=C(N)NCCC[C@H](NC(=O)[C@@H](Cc1ccccc1)NC(=O)[C@H](Cc1cnc[nH]1)NC(=O)COCC(=O)NCCCOCCOCCOCCCN)C(=O)N[C@@H](Cc1c[nH]c2ccccc12)C(N)=O`, in data set [8], the inhibition came to 78%. The Ratio EC50 in [6] was determined as 2; in data set [18] it was 0.7; in data set [7], 0.6.
